Structures are written as SMILES. In brackets after ≈: the same amount, converted by molar mass.

Test [1] relates to Staphylococcus aureus. As to the kind of experiment: Antibacterial activity against Staphylococcus aureus ATCC 25923 after 18 hrs. Format: functional. To be noted: ATCC 25923, 18 h. An outline of the steps: (§1)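 Twofold serial dilutions in Tryptic Soy Broth, 0.1 to 80 µg/mL; stocks in DMSO/TSB 1:10 v/v. Inoculum adjusted to 0.5 McFarland, then diluted in sterile saline and TSB. Incubated 35 °C for 18 h. MIC taken as the lowest concentration with no visible growth. Triplicate.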

For test [2], the system named is Staphylococcus aureus. As to the kind of experiment: Antibacterial activity against multidrug-resistant Staphylococcus aureus 3SP/R33 after 18 hrs. The following applies: 3SP/R33, 18 h. It counts as functional. An outline of the steps:
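Twofold serial dilutions in Tryptic Soy Broth, 0.1 to 80 µg/mL. Stocks prepared in DMSO/TSB 1:10 v/v. Inoculum was adjusted to 0.5 McFarland, then diluted in sterile saline and TSB. Plates were incubated at 35 °C for 18 h. MIC taken as the lowest concentration with no visible growth. Readings at 24 and 48 h served as sterility control. Run in triplicate.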

Test [3] concerns Staphylococcus aureus. As to the kind of experiment: Antibacterial activity against vancomycin-intermediate Staphylococcus aureus VISA3 after 18 hrs. It counts as functional. To be noted: VISA3, 18 h. An outline of the steps: as §1
Another test deals with Trypanosoma cruzi. The test is described as follows: Antitrypanosomal activity against epimastigote form of Trypanosoma cruzi Y after 5 days by spectrophotometer analysis. It counts as functional, organism-based. To be noted: 120 h. An outline of the steps: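 Stationary-phase epimastigotes from a 10-day, 28 °C culture were set at 2.0 × 10^6 parasites/mL in LIT medium. Compounds in DMSO were diluted into LIT at 1.25–40.0 µM and incubated 5 days at 28 °C. A580 on days 0 and 5 gave % growth inhibition against untreated cultures. IC50 came from dose–response curves (≥4 concentrations). Triplicate; benznidazole reference.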

A further test concerns Candida albicans. The test is described as follows: Antifungal activity against Candida albicans ATCC 537Y after 48 hrs by serial dilution method. It counts as functional. An outline of the steps:
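Broth microdilution following CLSI M27-A2, adapted for higher sensitivity. Stocks made in RPMI 1640 with 20% DMSO. Serial dilutions inoculated with C. albicans in RPMI 1640 at 10^3–10^5 CFU/mL final, incubated 35 °C for 48 h. MIC is the lowest concentration giving prominent growth reduction. Wells above 5% v/v DMSO were discarded. Triplicate; fluconazole reference.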

Regarding `CC(=O)N1N=C(c2ccccc2)OC1c1ccc([N+](=O)[O-])s1` (stereo not given), the MIC with Staphylococcus aureus [1] stood at 2.46 µg/mL (≈ 7.75 µM); against Staphylococcus aureus [2], 1.25 µg/mL (≈ 3.94 µM); against Staphylococcus aureus [3] it was 0.63 µg/mL (≈ 1.99 µM). This compound yielded an IC50 with Trypanosoma cruzi of 10.2 µM.

Regarding `CC(=O)N1N=C(c2ccc(Cl)cc2)OC1c1ccc([N+](=O)[O-])s1` (stereo not given), the minimum inhibitory concentration (MIC) stood at 1.97 µg/mL (≈ 5.6 µM) with Staphylococcus aureus [1], 1.25 µg/mL (≈ 3.55 µM) against Staphylococcus aureus [2], 2.5 µg/mL (≈ 7.11 µM) against Staphylococcus aureus [3] and 4.25 µg/mL (≈ 12.1 µM) in the test on Candida albicans. Moreover, the IC50 in the test on Trypanosoma cruzi was determined as 10.8 µM.

Turning to `CC(=O)N1N=C(c2ccc(Br)cc2)OC1c1ccc([N+](=O)[O-])s1` (stereo not given), the MIC is 2.66 µg/mL (≈ 6.71 µM) in the test with Staphylococcus aureus [1], 1.25 µg/mL (≈ 3.15 µM) with Staphylococcus aureus [2] and 2.5 µg/mL (≈ 6.31 µM) against Staphylococcus aureus [3]. In the test with Trypanosoma cruzi, this compound came in with a concentration for half-maximal inhibition (IC50) of 10.2 µM.

In the case of `CC(=O)N1N=C(c2ccc(I)cc2)OC1c1ccc([N+](=O)[O-])s1` (stereo not given), the minimal inhibitory concentration (MIC) in the test on Staphylococcus aureus [1] was 2.87 µg/mL (≈ 6.48 µM); in the test with Staphylococcus aureus [2], 1.25 µg/mL (≈ 2.82 µM); in the test with Staphylococcus aureus [3], 2.5 µg/mL (≈ 5.64 µM). In the test on Trypanosoma cruzi, this compound showed an IC50 of 12.1 µM.

For the compound `CC(=O)N1N=C(c2ccc(C(F)(F)F)cc2)OC1c1ccc([N+](=O)[O-])s1` (stereo not given), the MIC is 2.62 µg/mL (≈ 6.8 µM) against Staphylococcus aureus [1], 1.25 µg/mL (≈ 3.24 µM) in the test with Staphylococcus aureus [2], 2.5 µg/mL (≈ 6.49 µM) in the test with Staphylococcus aureus [3] and 7.2 µg/mL (≈ 18.7 µM) in the test on Candida albicans. Besides, the IC50 in the test on Trypanosoma cruzi worked out at 14.2 µM.

For `CC(=O)N1N=C(c2ccc(C)cc2)OC1c1ccc([N+](=O)[O-])s1` (stereo not given), the minimal inhibitory concentration (MIC) against Staphylococcus aureus [1] amounted to 2.62 µg/mL (≈ 7.91 µM); against Staphylococcus aureus [2], 1.25 µg/mL (≈ 3.77 µM); against Staphylococcus aureus [3], 2.5 µg/mL (≈ 7.54 µM); against Candida albicans, 2.95 µg/mL (≈ 8.9 µM). This compound also yielded an IC50 in the test on Trypanosoma cruzi of 11.5 µM.

On to `CCc1ccc(C2=NN(C(C)=O)C(c3ccc([N+](=O)[O-])s3)O2)cc1` (stereo not given), for which the MIC was 2.69 µg/mL (≈ 7.79 µM) with Staphylococcus aureus [1], 1.25 µg/mL (≈ 3.62 µM) in the test on Staphylococcus aureus [2] and 2.5 µg/mL (≈ 7.24 µM) in the test with Staphylococcus aureus [3]. Besides, in the test with Trypanosoma cruzi, the IC50 is 10.7 µM.

For `CCCc1ccc(C2=NN(C(C)=O)C(c3ccc([N+](=O)[O-])s3)O2)cc1` (stereo not given), the results for the MIC against Staphylococcus aureus [1], in the test on Staphylococcus aureus [2] and against Staphylococcus aureus [3] were 3.28 µg/mL (≈ 9.13 µM), 1.25 µg/mL (≈ 3.48 µM) and 1.25 µg/mL (≈ 3.48 µM), respectively. In the test on Trypanosoma cruzi, half-maximal inhibition (IC50) required 9.9 µM.

Regarding `COc1ccc(C2=NN(C(C)=O)C(c3ccc([N+](=O)[O-])s3)O2)cc1` (stereo not given), the minimum inhibitory concentration (MIC) against Staphylococcus aureus [1] was 2.23 µg/mL (≈ 6.42 µM); with Staphylococcus aureus [2], 1.25 µg/mL (≈ 3.6 µM); in the test with Staphylococcus aureus [3], 0.63 µg/mL (≈ 1.81 µM). For the same compound, the IC50 with Trypanosoma cruzi came to 10.7 µM.

In the case of `CCOc1ccc(C2=NN(C(C)=O)C(c3ccc([N+](=O)[O-])s3)O2)cc1` (stereo not given), the MIC against Staphylococcus aureus [1] came out at 2.36 µg/mL (≈ 6.53 µM); with Staphylococcus aureus [2], 1.25 µg/mL (≈ 3.46 µM); in the test with Staphylococcus aureus [3], 2.5 µg/mL (≈ 6.92 µM); against Candida albicans it was 5.83 µg/mL (≈ 16.1 µM). Also, the half-maximal inhibitory concentration (IC50) in the test with Trypanosoma cruzi turned out to be 26.6 µM.

As for `CCCOc1ccc(C2=NN(C(C)=O)C(c3ccc([N+](=O)[O-])s3)O2)cc1` (stereo not given), the minimum inhibitory concentration (MIC) was determined as 3.28 µg/mL (≈ 8.74 µM) in the test with Staphylococcus aureus [1], 2.5 µg/mL (≈ 6.66 µM) in the test on Staphylococcus aureus [2] and 2.5 µg/mL (≈ 6.66 µM) with Staphylococcus aureus [3]. Besides, in the test on Trypanosoma cruzi, the half-inhibitory concentration (IC50) worked out at 12.2 µM.

Regarding `CCCCOc1ccc(C2=NN(C(C)=O)C(c3ccc([N+](=O)[O-])s3)O2)cc1` (stereo not given), the minimum inhibitory concentration (MIC) against Staphylococcus aureus [1] was found to be 1.25 µg/mL (≈ 3.21 µM); against Staphylococcus aureus [2], 1.25 µg/mL (≈ 3.21 µM); with Staphylococcus aureus [3], 5 µg/mL (≈ 12.8 µM); against Candida albicans, 6.78 µg/mL (≈ 17.4 µM). The concentration for half-maximal inhibition (IC50) in the test with Trypanosoma cruzi was determined as 11.5 µM.

For `CC(=O)N1N=C(c2ccc([N+](=O)[O-])cc2)OC1c1ccc([N+](=O)[O-])s1` (stereo not given), the results for the MIC in the test with Staphylococcus aureus [1], against Staphylococcus aureus [2] and in the test with Staphylococcus aureus [3] were 2.39 µg/mL (≈ 6.6 µM), 2.5 µg/mL (≈ 6.9 µM) and 1.25 µg/mL (≈ 3.45 µM), respectively. This compound also gave a 50% inhibitory concentration (IC50) in the test on Trypanosoma cruzi of 9.85 µM.

For the compound `CC(=O)N1N=C(c2ccc(C#N)cc2)OC1c1ccc([N+](=O)[O-])s1` (stereo not given), the values for the minimal inhibitory concentration (MIC) with Staphylococcus aureus [1], in the test on Staphylococcus aureus [2] and in the test on Staphylococcus aureus [3] were 2.66 µg/mL (≈ 7.77 µM), 1.25 µg/mL (≈ 3.65 µM) and 0.63 µg/mL (≈ 1.84 µM), respectively. The compound further gave a 50% inhibitory concentration (IC50) in the test on Trypanosoma cruzi of 8.19 µM.

`COC(=O)c1ccc(C2=NN(C(C)=O)C(c3ccc([N+](=O)[O-])s3)O2)cc1` (stereo not given): the MIC turned out to be 2.95 µg/mL (≈ 7.86 µM) against Staphylococcus aureus [1], 1.25 µg/mL (≈ 3.33 µM) with Staphylococcus aureus [2] and 0.63 µg/mL (≈ 1.68 µM) in the test on Staphylococcus aureus [3]. In the test on Trypanosoma cruzi, the concentration for half-maximal inhibition (IC50) came out at 7.91 µM.

`CC1(C)S[C@@H]2[C@H](NC(=O)[C@H](N)c3ccccc3)C(=O)N2[C@H]1C(=O)O` [AMPICILLIN]: the MIC against Staphylococcus aureus [1] was found to be 0.1 µg/mL (≈ 0.286 µM).

In the test on Trypanosoma cruzi, `O=C(Cn1ccnc1[N+](=O)[O-])NCc1ccccc1` [BENZNIDAZOLE] displayed a half-inhibitory concentration (IC50) of 20.8 µM.

As to `O=C(N/N=C/c1ccc([N+](=O)[O-])o1)c1ccc(O)cc1` [NIFUROXAZIDE], the MIC in the test with Staphylococcus aureus [1] came to 5.9 µg/mL (≈ 21.4 µM); against Staphylococcus aureus [3] it was 5 µg/mL (≈ 18.2 µM). The compound also had an IC50 in the test on Trypanosoma cruzi of 120 µM.

Values taken from ChEMBL document CHEMBL1914294, “Synthesis, molecular modeling and preliminary biological evaluation of a set of 3-acetyl-2,5-disubstituted-2,3-dihydro-1,3,4-oxadiazole as potential antibacterial, anti-Trypanosoma cruzi and antifungal agents” (Bioorg Med Chem, 2011).
